Results from PubChem BioAssay.
Activity calls are given as the source filed them. Cut-off read from the data, not from the text of the source, unless noted: active = inhibition above about 30%; inactive = the rest.

Key:
[1] = Her2 expression decrease, cell viability multiplex – SKBR3 breast tumor cells, AlphaScreen, ATP viability, primary screen (AID 461;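 active = Her2 level under about 52% in both replicate screens, with viability over 70% of control, limit read from the data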;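 for Her2 level: lower value means less Her2 protein in the cells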;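 for viability: percent of carrier control wells set as 100% viability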); conditions: SKBR3 Her2 protein level, 18-24 h, measured here: SKBR3 viability, ATP luminescence, at 10 µM
[2] = biological target: Receptor tyrosine-protein kinase erbB-2 (Homo sapiens) (UniProt P04626); assay: as above; conditions: 18-24 h, at 10 µM, stronger effect = lower value
Chain of Receptor tyrosine-protein kinase erbB-2 (Homo sapiens) (P04626 whole entry, looked up): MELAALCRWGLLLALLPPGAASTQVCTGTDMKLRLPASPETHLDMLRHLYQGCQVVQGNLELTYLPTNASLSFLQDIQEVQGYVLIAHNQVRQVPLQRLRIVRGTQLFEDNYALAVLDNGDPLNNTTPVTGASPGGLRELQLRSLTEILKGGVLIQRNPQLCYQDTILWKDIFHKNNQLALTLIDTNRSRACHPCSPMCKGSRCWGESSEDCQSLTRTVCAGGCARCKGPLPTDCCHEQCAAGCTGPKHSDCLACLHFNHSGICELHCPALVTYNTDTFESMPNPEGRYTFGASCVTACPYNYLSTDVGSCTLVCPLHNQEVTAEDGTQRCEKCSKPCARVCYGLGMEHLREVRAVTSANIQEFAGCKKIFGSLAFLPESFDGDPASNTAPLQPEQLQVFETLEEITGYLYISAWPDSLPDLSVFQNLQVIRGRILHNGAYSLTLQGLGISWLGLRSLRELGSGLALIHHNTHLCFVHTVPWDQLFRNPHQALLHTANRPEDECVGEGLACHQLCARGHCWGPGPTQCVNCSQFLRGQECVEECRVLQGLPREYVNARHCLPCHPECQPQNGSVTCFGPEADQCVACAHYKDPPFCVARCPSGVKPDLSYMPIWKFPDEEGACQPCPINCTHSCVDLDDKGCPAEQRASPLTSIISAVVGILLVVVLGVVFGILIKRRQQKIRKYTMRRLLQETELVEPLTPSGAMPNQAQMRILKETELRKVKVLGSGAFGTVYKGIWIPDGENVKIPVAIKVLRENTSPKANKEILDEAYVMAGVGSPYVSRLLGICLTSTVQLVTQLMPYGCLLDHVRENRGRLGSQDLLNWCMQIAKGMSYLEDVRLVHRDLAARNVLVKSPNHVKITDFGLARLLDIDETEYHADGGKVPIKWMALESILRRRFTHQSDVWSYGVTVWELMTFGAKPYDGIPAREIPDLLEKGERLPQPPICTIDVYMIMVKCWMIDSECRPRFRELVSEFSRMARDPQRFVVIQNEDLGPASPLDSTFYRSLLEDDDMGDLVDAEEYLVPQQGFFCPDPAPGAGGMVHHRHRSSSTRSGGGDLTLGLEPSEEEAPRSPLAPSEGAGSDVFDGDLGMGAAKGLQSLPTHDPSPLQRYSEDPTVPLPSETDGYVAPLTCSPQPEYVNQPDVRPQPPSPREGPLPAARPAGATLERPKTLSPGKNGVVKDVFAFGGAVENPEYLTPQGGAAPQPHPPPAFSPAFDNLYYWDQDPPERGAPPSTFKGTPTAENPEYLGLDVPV

[3] = reduced viability of SK-BR-3 breast cancer cells – cell-based, 24 h, human, pilot screen (AID 572;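 active = viability at or below 10% of carrier control in both of two separate runs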;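 note: compound exposure lasted between 18 and 24 h rather than exactly 24 h; 100% = carrier-treated control wells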); conditions: SK-BR-3 viability, CellTiter-Glo luminescence, at 10 µM, stronger effect = lower value
[4] = HUVEC growth inhibition – cell-based, human, primary screen (AID 575;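 active = viability at or below 30% in both replicate assays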;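 note: 100% = median of untreated cell wells with 0.1% DMSO on each plate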); conditions: HUVEC proliferation, CellTiter-Glo luminescence, 72 h; at 10 µM; stronger effect = lower value
How it was run: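 System: primary human umbilical vein endothelial cells; Quantity: 1250 endothelial cells in each well; Buffer or medium: supplemented EBM, 2% fetal bovine serum; Doses: one dose, 10 µM final, 0.1% DMSO; Incubation: 72 h compound incubation; Technique: ATP-based CellTiter-Glo luminescent read; Evaluation: percent of median DMSO-control luminescence; Controls: vehicle and MePR control wells.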

[5] = H69AR cell proliferation blockers – human, duplicate replicates, primary screen (AID 580;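 active = viability at or under a set limit in both replicates, limit being median viability minus 3 SD, cut at about 48% in these data, passing the limit was not always enough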;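 note: 100% = mean luminescence of untreated wells and 0% = no signal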); conditions: H69AR lung tumor cells viability, ATP luminescence, 72 h; at 10 µM; stronger effect = lower value
[6] = MRP1 drug-resistance reversers in H69AR cells – cell-based, doxorubicin co-treatment, pilot screen (AID 601;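 active = viability loss from added drug above about 55%, and viability with drug at most 40%, in both replicates, limit read from the data, passing the limit was not always enough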); conditions: CellTiter-Glo, 72 h, at 10 µM; for differential viability (reversal): stronger effect = higher value
[7] = yeast transport mutant growth inhibition pilot in 384-well plates, post-Golgi transport modulator project (AID 636; in the data active = inhibition above about 31%); conditions: absorbance 615 nm, about 18 h, stronger effect = higher value
[8] = growth suppression of yeast trafficking mutant, preliminary HTS, modulators of trafficking downstream of Golgi apparatus project, 1536-format plate, OD 615 nm (AID 637); conditions: yeast transport mutant growth, absorbance 615 nm, 18 h; stronger effect = higher value
[9] = H69AR cells + 2 uM doxorubicin, measured here: viability with 2 uM doxorubicin, stronger effect = lower value
[10] = H69AR cells, compound alone cytotoxicity

SMILES | viability [1] [%] | Her2 level [2] | viability [3] | viability [4] | viability [5] | differential viability (reversal) ([6]; H69AR cells + 2 uM doxorubicin) | viability [6, 9] [%] | viability [6, 10] [%] | inhibition [7] | inhibition [8]
COC(=O)c1nc(N)sc1-c1ccccc1 | 96 | 93% (inactive) | 96% (inactive) | 95.1% (inactive) | 93.3% (inactive) | 13.3% (inactive) | 80 | 93.3 | -6.13% (inactive) | 1.43% (inactive)
O=S(=O)(c1ccc(S(=O)(=O)N(Cc2ccco2)Cc2ccccc2Cl)cc1)N1CCCC1 | 96 | 74.5% (inactive) | 96% (inactive) | 79% (inactive) | 76.6% (inactive) | 12.4% (inactive) | 64.2 | 76.6 | -5.54% (inactive) | 8.1% (inactive)
CCOC(=O)CSC1=C(C#N)C(c2ccc(Cl)cc2)C(C(=O)OC)C(=O)N1 (stereo not given) | 104 | 143% (inactive) | 104% (inactive) | 85.4% (inactive) | 88.5% (inactive) | 0.1% (inactive) | 88.4 | 88.5 | -4.74% (inactive) | 4.83% (inactive)
CN(C)c1ccc(C=Nc2ccc(N(C)C)cc2)cc1 | 104 | 94% (inactive) | 104% (inactive) | 74.2% (inactive) | 70.4% (inactive) | -7.71% (inactive) | 78.1 | 70.4 | -6.22% (inactive) | -6.23% (inactive)
CC(=O)C1=C(C)OC(N)=C(C#N)C1c1ccncc1 (stereo not given) | 133 | 80.5% (inactive) | 133% (inactive) | 115% (inactive) | 93.2% (inactive) | 8.39% (inactive) | 84.8 | 93.2 | -5.6% (inactive) | 5.41% (inactive)
COc1ccc(C(=O)CSc2nc(C)cc(=O)[nH]2)cc1 | 99.5 | 87.5% (inactive) | 99.5% (inactive) | 99.7% (inactive) | 101% (inactive) | 10% (inactive) | 91.4 | 101 | -3.2% (inactive) | 2.1% (inactive)
COC(=O)c1cn(-c2ccccc2)nc1C(=O)OC | 93.5 | 89.5% (inactive) | 93.5% (inactive) | 91% (inactive) | 97.8% (inactive) | 10.9% (inactive) | 86.9 | 97.8 | -4.8% (inactive) | -1.97% (inactive)
COc1ccc(C(=O)N2CCN(C3CCCCC3)CC2)c(OC)c1 | 82.5 | 104% (inactive) | 82.5% (inactive) | 88.3% (inactive) | 95.3% (inactive) | 0.4% (inactive) | 94.9 | 95.3 | -2.53% (inactive) | 11.8% (inactive)
